The text below walks through data of ChEMBL document CHEMBL3865795, “Design, synthesis and biological evaluation of N-((1-benzyl-1H-1,2,3-triazol-4-yl)methyl)-1,3-diphenyl-1H-pyrazole-4-carboxamides as CDK1/Cdc2 inhibitors” (2016).

The nature of assay [1]: Downregulation of CDK1 in human MCF7 cells at 50 to 100 nM after 48 hrs by Western blot analysis. Format: functional, cell-based. Put shortly:
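MCF-7 cells were treated 48 h at 50 or 100 nM and lysed in RIPA buffer. Lysate (50 µg per lane) was resolved on 10% SDS-PAGE and transferred to PVDF. Membranes were BSA-blocked, probed with primary antibody for 24 h and detected by chemiluminescence, with β-actin as loading control.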

A short description of assay [2]: Cell cycle arrest in human MCF7 cells assessed as accumulation at G2/M phase after 48 hrs by propidium iodide-staining based FACS analysis. Format: functional. Put shortly:
(§1)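 MCF-7 cells were incubated 48 h with compound at 50 or 100 nM; nocodazole 100 nM was the reference. Untreated and treated cells were harvested, washed in PBS, fixed in ice-cold 70% ethanol, stained with propidium iodide and analysed by flow cytometry for cell-cycle phase distribution.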
(In general: In flow cytometry, cells or beads pass a laser one at a time.)

Assay [3] in a line: Antiproliferative activity against human MIAPaCa2 cells after 48 hrs by SRB assay. Format: functional. The note with it: MIA PaCa-2, 48 h. Put shortly:
(§2)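 SRB assay in ATCC-sourced cells grown in DMEM with 10% FBS and penicillin/streptomycin at 37 °C, 5% CO2. Cells were plated at densities set by doubling time and incubated 24 h before dosing. Compounds (DMSO 10 mM stock diluted in medium) were tested at 0.01, 0.1, 1, 10 and 100 µM with 48 h continuous exposure. Cells were fixed in cold 10% TCA and stained with 0.057% SRB; OD was read at 510 nm. GI50 was derived from time-zero, control and test absorbances and reported as the mean of three independent experiments.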
In general terms: The SRB assay estimates cell density from bound dye.

The nature of assay [4]: Antiproliferative activity against human MCF7 cells after 48 hrs by SRB assay. Format: functional. The note with it: MCF7, 48 h. Put shortly: as §2
A short description of assay [5]: Antiproliferative activity against human HeLa cells after 48 hrs by SRB assay. Format: functional. Put shortly: as §2
Assay [6] in a line: Cell cycle arrest in human MCF7 cells assessed as reduction in DNA content at G0/G1 phase at 50 to 100 nM after 48 hrs by propidium iodide-staining based FACS analysis. It counts as functional. Put shortly: as §1
The test system of assay [7] is MCF7. The assay is described as follows: Induction of apoptosis in human MCF7 cells assessed as chromatin condensation at 50 to 100 nM after 48 hrs by Hoechst 33242-staining based fluorescence microscopic analysis. Format: functional, cell-based. Put shortly: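 MCF-7 cells were seeded at 1×10^5 cells/mL, exposed to compound at 50 or 100 nM, with DMSO vehicle as control. They were fixed in 4% paraformaldehyde for 10 min at 4 °C and stained with Hoechst 33242 (2 µg/mL) for 10 min at room temperature. Nuclear morphology was imaged by fluorescence microscopy in random fields.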

The test system of assay [8] is MCF7. Kind of assay: Induction of apoptosis in human MCF7 cells assessed as reduction in mitochondrial membrane potential at 50 to 100 nM after 48 hrs by rhodamine 123-staining based fluorescence microscopic analysis. Format: functional, cell-based. Put shortly:
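MCF-7 cells were plated at 1×10^5 cells/mL and allowed to adhere overnight, then treated at 50 or 100 nM. After PBS washes they were loaded with rhodamine 123 (5 µg/ml) for 30 min in the dark at 37 °C. Loss of green fluorescence was assessed by fluorescence microscopy.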

Assay [9] deals with MCF7. The assay is described as follows: Induction of apoptosis in human MCF7 cells assessed as intracellular ROS generation at 100 nM after 48 hrs by carboxy-DCFDA staining based fluorescence microscopic analysis. It counts as functional, cell-based. Put shortly:
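MCF-7 cells were plated at 1×10^5 cells/mL, adhered overnight and treated at 50 or 100 nM. Methods and legend state 24 h treatment; the results text states 48 h. Cells were PBS-washed, fixed in 4% paraformaldehyde and exposed to carboxy-DCFDA for 30 min in the dark at room temperature. DCF fluorescence was assessed by fluorescence microscopy.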

Assay [10] concerns MCF7. The assay is described as follows: Induction of apoptosis in human MCF7 cells assessed as viable cells at 50 nM after 48 hrs by Annexin V FITC/propidium iodide-based FACS analysis (reference value: 93.1 %). The note with it: MCF7, 48 h, read-out: Activity. It counts as functional.
For assay [11], the system named is MCF7. Kind of assay: Induction of apoptosis in human MCF7 cells assessed as early apoptotic cells at 50 nM after 48 hrs by Annexin V FITC/propidium iodide-based FACS analysis (reference value: 2.4 %). Format: functional.
The subject of assay [12] is MCF7. The assay is described as follows: Induction of apoptosis in human MCF7 cells assessed as late apoptotic cells at 50 nM after 48 hrs by Annexin V FITC/propidium iodide-based FACS analysis (reference value: 4.2 %). It counts as functional.
Assay [13] deals with MCF7. Kind of assay: Induction of apoptosis in human MCF7 cells assessed as necrotic cells at 50 nM after 48 hrs by Annexin V FITC/propidium iodide-based FACS analysis (reference value: 0.4 %). Format: functional.
The test system of assay [14] is MCF7. Kind of assay: Induction of apoptosis in human MCF7 cells assessed as viable cells at 100 nM after 48 hrs by Annexin V FITC/propidium iodide-based FACS analysis (reference value: 93.1 %). It counts as functional. The note with it: MCF7, 48 h, read-out: Activity.
Assay [15] has as its system MCF7. The assay is described as follows: Induction of apoptosis in human MCF7 cells assessed as early apoptotic cells at 100 nM after 48 hrs by Annexin V FITC/propidium iodide-based FACS analysis (reference value: 2.4 %). Format: functional.
Assay [16] relates to MCF7. Kind of assay: Induction of apoptosis in human MCF7 cells assessed as late apoptotic cells at 100 nM after 48 hrs by Annexin V FITC/propidium iodide-based FACS analysis (reference value: 4.2 %). Format: functional.
Assay [17] deals with MCF7. The assay is described as follows: Induction of apoptosis in human MCF7 cells assessed as necrotic cells at 100 nM after 48 hrs by Annexin V FITC/propidium iodide-based FACS analysis (reference value: 0.4 %). Format: functional.
In assay [18] the test system is MCF7. The assay is described as follows: Induction of apoptosis in human MCF7 cells after 48 hrs by Annexin V FITC/propidium iodide-based FACS analysis. Format: functional, cell-based.

The source made the active and inactive calls. The calls are words filed in the database; no cut-off is given here.

In the case of `O=C(NCc1cn(Cc2ccc(Cl)cc2)nn1)c1cn(-c2ccccc2)nc1-c1ccc(F)cc1`, the outcome (in [1]; in assay [6]; in the assay with MCF7 [7]; with MCF7 [8]; with MCF7 [9]) was Active. Besides, the Activity result is “Dose-dependent effect” in assay [2]; 5.2% with MCF7 [11]; 10.3% with MCF7 [12]; 0.7% in the assay on MCF7 [13]; 8.2% in the assay with MCF7 [15]; 20.5% in the assay with MCF7 [16]. Moreover, the Activity was 2% in the assay with MCF7 [17] and “Dose-dependent effect” in the assay with MCF7 [18]. Moreover, the GI50 (as a rule, the concentration that inhibits growth by half) is 280 nM in assay [3], 130 nM in assay [4] and 210 nM in [5]. In addition, the viability at 0.05 µM in the assay on MCF7 [10] was 83.8%. For the same molecule, the viability at 0.1 µM in the assay with MCF7 [14] was 69.3%.
